Data taken from ChEMBL document CHEMBL1148178, “Dicranin, an antimicrobial and 15-lipoxygenase inhibitor from the moss Dicranum scoparium” (1993).
One block for each compound: values may come before it. Active and inactive are the calls of the source. The rule behind the calls is not given here.

Assays:
[1] = tested on: Geobacillus stearothermophilus; experiment: Antibacterial activity against Bacillus stearothermophilus NCA 1518 after 24 hrs by disk diffusion assay; type: functional, organism-based
Summary of the method: (§1)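 Sterile 6 mm filter-paper disc bearing sample set in the centre of a Petri dish of 15 ml plate count agar. Overlaid with 3 ml soft nutrient agar (nutrient broth + 0.7% agar) seeded with 1% of a 16–18 h culture of the test strain. Read-out is the diameter of the growth-free zone around the disc.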

[2] = tested on: Bacillus cereus; experiment: Antibacterial activity against Bacillus cereus NCIB 3329 after 24 hrs by disk diffusion assay; type: functional, organism-based; summary of the method: as §1
[3] = tested on: Bacillus subtilis; experiment: Antibacterial activity against Bacillus subtilis NCIB 3610 after 24 hrs by disk diffusion assay; type: functional, organism-based; summary of the method: as §1
[4] = tested on: Enterococcus faecalis; experiment: Antibacterial activity against Streptococcus faecalis NCIB 775 after 24 hrs by disk diffusion assay; type: functional, organism-based; summary of the method: as §1
[5] = tested on: Escherichia coli; experiment: Antibacterial activity against Escherichia coli B74-1 after 24 hrs by disk diffusion assay; type: functional, organism-based; summary of the method: as §1
[6] = tested on: Salmonella typhimurium; experiment: Antibacterial activity against Salmonella Typhimurium NCIB 10248 after 24 hrs by disk diffusion assay; type: functional, organism-based; settings: Salmonella enterica subsp. enterica serovar Typhimurium; summary of the method: as §1
[7] = tested on: Pseudomonas aeruginosa; experiment: Antibacterial activity against Pseudomonas aeruginosa ATCC 10145 after 24 hrs by disk diffusion assay; type: functional, organism-based; summary of the method: as §1
[8] = tested on: Pseudomonas putida; experiment: Antibacterial activity against Pseudomonas putida T-AQ 18/YF18 after 24 hrs by disk diffusion assay; type: functional, organism-based; summary of the method: as §1
[9] = tested on: Staphylococcus aureus; experiment: Antibacterial activity against Staphylococcus aureus T-AQ 49/YF29 after 24 hrs by disk diffusion assay; type: functional, organism-based; summary of the method: as §1
[10] = tested on: Glycine max; experiment: Inhibition of soybean 15-LOX at 4 uM
Summary of the method: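 15-lipoxygenase assay run by a literature method with arachidonic acid (40 μM) as substrate.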

Compound: CC/C=C\C/C=C\C/C=C\C/C=C\CCCCC(=O)O
Activity [1]: Active | Activity [2]: Active | Activity [3]: Active | Activity [4]: Active | Activity [5]: Active | Activity [6]: Active | Activity [7]: Active | Activity [8]: Active | Activity [9]: Active

inhibition [10]: 95%
Compound: CCCCCC#CCC#CCC#CCC#CCCCC(=O)O
